# This is a sample that favours compounds with a hit; in the whole collection about 1.4% have one here.
# CDK5 inh: inhibitors of human CDK5/p35 kinase; Q00535+Q15078; Recombinant CDK5/p35, ADP-Glo luminescence, 60 min; inhibition, % at 10 µM; hit rate 0.01% among 330,000;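 active = highest replicate inhibition of at least 50% and at least 75% of replicates reaching 50%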;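 note: plate controls were DMSO neutral control for no effect and GW8510 at 10 µM for full effect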
# Target sequence (Q00535 whole entry, looked up): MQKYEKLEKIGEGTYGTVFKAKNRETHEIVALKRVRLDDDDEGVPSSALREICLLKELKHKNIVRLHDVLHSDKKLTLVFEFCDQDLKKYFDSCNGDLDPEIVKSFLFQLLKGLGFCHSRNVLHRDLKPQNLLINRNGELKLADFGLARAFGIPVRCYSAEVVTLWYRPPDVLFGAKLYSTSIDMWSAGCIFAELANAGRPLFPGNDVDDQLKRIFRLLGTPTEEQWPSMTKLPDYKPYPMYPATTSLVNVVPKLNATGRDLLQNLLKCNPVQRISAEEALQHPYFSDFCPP
# Target sequence (Q15078 whole entry, looked up): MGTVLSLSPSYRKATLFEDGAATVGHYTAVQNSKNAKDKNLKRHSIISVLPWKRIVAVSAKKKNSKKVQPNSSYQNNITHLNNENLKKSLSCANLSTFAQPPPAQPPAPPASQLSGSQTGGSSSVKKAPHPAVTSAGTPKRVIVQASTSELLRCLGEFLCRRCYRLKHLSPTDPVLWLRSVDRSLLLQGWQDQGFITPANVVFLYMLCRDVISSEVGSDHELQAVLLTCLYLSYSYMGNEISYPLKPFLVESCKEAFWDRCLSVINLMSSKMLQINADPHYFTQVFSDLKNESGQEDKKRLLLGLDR
# CAL PDZ FP-1: blocks peptide binding to the human CAL PDZ domain | Q9HD26 | purified CAL PDZ, TMR-peptide fluorescence polarization, 1 h | inhibition, % at 24.9 µM | hit rate 0.92% among 300,000 | AID 602252;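 active = mean inhibition of at least 30% with at least half of replicates also reaching 30%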;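 note: 0% = DMSO neutral control and 100% = excess unlabeled competitor peptide PRC23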
# Dyrk1A ADPGlo: blocks rat Dyrk1A kinase activity. Q63470. hit rate 0.43% among 310,000. inhibition, % at 12.5 µM. ADP-Glo luminescence, NFATc1 peptide; in the data active = inhibition above about 50%;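 note: plate controls were vehicle with enzyme for no effect and no enzyme for full effect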
# CAL PDZ FP-2: blocks peptide binding to human CAL PDZ domain. purified CAL PDZ, TMR-peptide fluorescence polarization, 1 h. inhibition, % at 20 µM. hit rate 0.02% among 330,000. AID 504414;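 active = highest replicate inhibition of at least 40%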;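 note: plate controls were DMSO neutral control wells for no effect and unlabeled competitor peptide control wells for full effect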
#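 Control set: unlabelled peptide and DMSO controls / Material: purified CerCALP PDZ construct / Timing: 1 h incubation at room temperature before polarization reading / Doses: 20 µM, one dose / Detection: fluorescence polarization (mP)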
# Tb MetRS inh: Trypanosoma brucei MetRS inhibition; hit rate 0.4% among 360,000; inhibition, % at 11.9 µM; purified T. brucei MetRS, ATP depletion, Kinase-Glo luminescence;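 active = inhibition above a per-plate cutoff of the control wells' mean inhibition plus 3 SD, cut at about 5.5% in these data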;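 note: 0% = DMSO wells median and 100% = median of wells with control inhibitor compound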
#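 Dosing: 11.9 µM single point; system: parasite MetRS enzyme; technique: luminescence of leftover ATP; times: 15 min enzyme-compound preincubation, 2 h reaction, 10 min detection, 25 °C; replicates: each compound tested once; read-out basis: percent inhibition relative to median high and low control wells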
# PvdQ inh: blocks Pseudomonas aeruginosa PvdQ acylase activity; hit rate 0.063% among 340,000; purified PvdQ acylase, fluorescence plate reader; inhibition, % at 10 µM; in the data active = inhibition above about 30%, passing the limit was not always enough;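 note: 0% = vehicle neutral wells and 100% = reference inhibitor wells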
# Tb MetRS conf: Trypanosoma brucei MetRS inhibition confirmed. shares compounds with Tb MetRS inh. T. brucei MetRS enzyme, luminescence (ATP depletion). inhibition, % at 11.9 µM. hit rate 93% among 1,400; in the data active = inhibition above about 7%
# Jurkat cytotox: Jurkat T cell cytotoxicity for MetRS hits; shares compounds with Tb MetRS inh; Jurkat cells viability, ATP luminescence; inhibition, % at 8.3 µM; hit rate 12% among 1,400; AID 624413; in the data active = inhibition above about 15%;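 note: 0% = vehicle and 100% = reference inhibitor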
# Tb MetRS inh FP: T. brucei MetRS inhibition, orthogonal assay; shares compounds with Tb MetRS inh; AID 651607; purified T. brucei MetRS, fluorescence polarization; hit rate 44% among 1,400; inhibition, % at 11.9 µM; in the data active = inhibition above about 17%;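 note: 0% = vehicle wells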
# Starred values were filed as active, the others as inactive; / = not tested or not shown.
SMILES,CDK5 inh,CAL PDZ FP-1,Dyrk1A ADPGlo,CAL PDZ FP-2,Tb MetRS inh,PvdQ inh,Tb MetRS conf,Jurkat cytotox,Tb MetRS inh FP
Cc1ccc(Cn2nnnc2CN2CCC(NC(=O)c3ccc(Br)cc3)CC2)cc1,-2,-3,-5,-1,-1,-6,/,/,/
CCOC(=O)C1=C[C@@H](C(C)C)N(S(=O)(=O)c2ccc(C)cc2)[C@H]1c1ccc(C(F)(F)F)cc1,/,/,/,/,0,/,/,/,/
C=CCn1c(Cc2ccccc2)n[nH]c1=S,1,1,-2,-2,-1,-13,/,/,/
O=C(CSc1nc2ncc(Cl)cc2[nH]1)Nc1cccc(F)c1,2,5,0,-3,21*,-13,47*,2,23*
c1ccc(Nc2ccnc(Nc3ccccc3)n2)cc1,4,/,38,-1,10*,15,24*,14,14
CC(=O)C1CN(S(=O)(=O)c2ccc(C)cc2)C(c2ccccc2)CC1C (stereo unspecified),/,/,/,/,-1,/,/,/,/
CN(C)S(=O)(=O)c1cccc(NC(=O)c2ccc(-n3cncn3)c([N+](=O)[O-])c2)c1,0,-1,3,0,43*,1,78*,5,50*
O=C1C(Nc2ccccc2)=C(N2CCCCC2)C(=O)c2ccccc21,0,-2,18,0,0,5,/,/,/
O=C1OCCC1=COCCCCCCOC=C1CCOC1=O,/,/,/,/,0,/,/,/,/
Cc1cc(C)c(NC(=O)COC(=O)C2CCC2)c(Cl)c1,0,-1,-4,-2,0,-7,/,/,/
CC(=O)Nc1ccc2cnn(C(C)=O)c2c1,/,/,/,/,0,/,/,/,/
Cc1ccc([C@H]2N[C@]3(CCCN(Cc4ccc(Br)cc4)C3=O)[C@H]3C(=O)N(Cc4ccccc4)C(=O)[C@@H]23)cc1,/,/,/,/,-1,/,/,/,/
COC(=O)[C@@H](NS(=O)(=O)c1cc(Br)ccc1Br)C(C)C,/,/,/,/,-1,/,/,/,/
Cc1ccc(/C=N/Nc2ccc(C(=O)O)cc2)s1,4,1,20,0,0,2,/,/,/
Cc1cc(Br)ccc1NC(=O)CN(C)C(=O)c1ccc(-n2cncn2)c([N+](=O)[O-])c1,0,-2,5,0,3,8,/,/,/
O=C(Nc1cccc(Cl)c1)Nc1cccc(Cl)c1,1,-2,3,0,0,11,/,/,/
O=C1CCCN1CCCNc1ncnc2c1[nH]c1ccc(Cl)cc12,-1,-6,7,-1,62*,-25,71*,4,51*
O=C(CCCSc1ccc(Cl)cc1)Nc1ccccc1O,-1,/,19,-1,18*,-10,38*,12,24*
O=c1[nH]c2cc3ccccc3cc2nc1-c1nnnn1C1CCCC1,/,/,/,/,52*,/,61*,69*,40*
O=C(Nc1ccccc1OC(F)F)c1ccc(-n2cncn2)c([N+](=O)[O-])c1,1,-2,9,-2,19*,-6,52*,-10,22*
O=C(Cn1cc(C(=O)c2cccs2)c2ccccc21)NCc1ccc2c(c1)OCO2,0,/,0,-2,21*,-5,35*,5,16
Clc1ccc(OCCCn2ccnc2)c(Br)c1,0,1,3,0,13*,-9,22*,5,13
O=S(=O)(Nc1cc2nc3ccccc3nc2n1Cc1ccccc1)c1ccc(Cl)cc1,0,-2,-6,-1,32*,4,96*,2,76*
CCCCNC(=O)c1cnc(Cc2c[nH]c3ccccc23)c(I)c1,/,/,/,/,1,/,/,/,/
O=C(CC1CC2CCC1C2)N1CCN(S(=O)(=O)c2ccc(F)cc2)CC1 (stereo unspecified),/,/,/,/,0,/,/,/,/
SMILES,CDK5 inh,CAL PDZ FP-1,Dyrk1A ADPGlo,CAL PDZ FP-2,Tb MetRS inh,PvdQ inh,Tb MetRS conf,Jurkat cytotox,Tb MetRS inh FP
CC(=O)Nc1ccc(Nc2nc(-c3sc(NC(C)=O)nc3C)cs2)cc1,1,0,20,1,-1,5,/,/,/
CC1(C)CC(=O)C=C(c2ccc(-c3ccc(OC(F)(F)F)cc3)cc2)C1=O,/,/,/,/,-1,/,/,/,/
COc1cccc(N2CCN(c3ncnc4c3[nH]c3ccc(F)cc34)CC2C)c1 (stereo unspecified),2,-1,3,0,8.5*,-9,12*,95*,14
Cc1ccc(C2CC2C(=O)NNC(=S)Nc2cccc(Cl)c2)cc1 (stereo unspecified),2,-4,/,0,6.5*,-10,14*,0,10
COc1ccc(S(=O)(=O)N(C)C[C@@H]2OCc3cnnn3CCCC(=O)N([C@@H](C)CO)C[C@@H]2C)cc1,/,/,/,/,-2,/,/,/,/
Cc1ccc(S(=O)(=O)N(C)C[C@H]2Oc3ncc(Br)cc3C(=O)N([C@H](C)CO)C[C@@H]2C)cc1,/,/,/,/,-1,/,/,/,/
COc1cc(/C=N/Nc2nc3ccccc3[nH]2)cc(OC)c1O,7,-1,21,2,8.5*,-1,14*,30*,33*

# High-throughput results from PubChem BioAssay.
